Compound activity deposited in PubChem by Broad Institute.
The list is not random: actives were taken first. Their share in the collection is about 2.5%.
CDK5 p35 inh: inhibitors of human CDK5/p35 kinase; Q00535+Q15078; Recombinant CDK5/p35, ADP-Glo luminescence, 60 min; inhibition, % at 10 µM; 330,000 compounds, 0.01% hits; AID 488839;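 active = highest replicate inhibition of at least 50% and at least 75% of replicates reaching 50%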
NSD2 inh: inhibitors of human histone methyltransferase NSD2 | O96028 | 310,000 compounds, 0.54% hits | inhibition, % at 12.5 µM | NSD2 peptide methylation, AlphaScreen, 120 min
SR-BI uptake up: SR-BI HDL lipid transfer activation. CHO ldlA[mSR-BI] cells, DiI-HDL uptake fluorescence, 3 h; 100 = double the neutral-control signal. activation, % at 12.5 µM. 320,000 compounds, 0.096% hits;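 active = mean replicate activation of at least 60% and every replicate at or above 60%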
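Assay system: CHO ldlA[mSR-BI] cells, LDL receptor-null, SR-BI overexpressing; medium: Ham's F12 with 0.5% BSA, HEPES 25 mM, pH 7.4; also added: DiI-HDL 10 µg/mL; timing: 3 h uptake period with compound, 37 °C; signal: DiI fluorescence, bottom read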
dFosB activator: mouse delta FosB homodimer activation. purified delta FosB, TAMRA-CDK5 oligo fluorescence polarization; percent of positive-control signal above neutral wells. 340,000 compounds, 0.99% hits. activation, % at 25 µM. AID 493131;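 active = mean activation above about 17%, with every replicate also reaching it, limit read from the data, passing the limit was not always enough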
SR-BI HDL uptake: inhibitors of mouse SR-BI mediated HDL lipid uptake; Q61009; ldlA[mSR-BI] CHO cells, DiI-HDL uptake fluorescence, 3 h; inhibition, % at 12.5 µM; 320,000 compounds, 0.96% hits; AID 488896;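 active = mean replicate inhibition of at least 70% and a set share of replicates each scoring 70 or more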
Dyrk1A ADPGlo: inhibitors of rat Dyrk1A kinase; Q63470; inhibition, % at 12.5 µM; AID 504441; ADP-Glo luminescence, NFATc1 peptide; 310,000 compounds, 0.43% hits
ADP-Glo artifact: counter-screen for Dyrk1A inhibitors: ADP-Glo luciferase artifacts | AC50, µM (series often up to 12 µM) | 1,300 tested, under 10 active | ADP-Glo luciferase artifact assay, no Dyrk1A, luminescence | shares compounds with Dyrk1A ADPGlo;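 active = fitted half-maximal dose AC50 no more than ten times the top valid tested dose, with luminescence dropping as dose rises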
Each line names hits and unclear results; the compound was inactive in the other large screens (follow-up assays come after a bar, where shown). Rule as the data show it, unless noted: active = inhibition above about 50%; inactive = the rest.

O=C1NC(=S)S/C1=C/c1ccc(OC(=O)c2ccco2)cc1	Dyrk1A ADPGlo 71 | ADP-Glo artifact inactive
O=C(NCCc1ccc(F)cc1)c1ccc(Sc2ccccc2Cl)c([N+](=O)[O-])c1	none (no result: CDK5 p35 inh, SR-BI uptake up, dFosB activator, SR-BI HDL uptake, Dyrk1A ADPGlo)
COc1cc2nc(N(CCCN(C)C)C(=O)c3ccc(S(=O)(=O)N4CCc5ccccc5C4)cc3)sc2cc1OC	none
CCOC(=O)N1CCN(S(=O)(=O)c2ccc(F)cc2)CC1	none
CCCCCCCCCCCCCCCC[N+](C)(C)CCN(Cc1ccc(OC)cc1)c1ncccn1	Dyrk1A ADPGlo 63.4 (no result: NSD2 inh) | ADP-Glo artifact inactive
COC(=O)C1=C(C)N(CCCC(=O)O)C(=O)NC1c1ccc(Cl)cc1 (stereo unspecified)	Dyrk1A ADPGlo 56 (no result: NSD2 inh) | ADP-Glo artifact inactive
Nc1cc2c(cc1[N+](=O)[O-])-c1ccccc1C2=NO	dFosB activator inconclusive, Dyrk1A ADPGlo 79.8 | ADP-Glo artifact inactive
O=c1[nH]c(=S)[nH]c2sccc12	Dyrk1A ADPGlo 63.6 | ADP-Glo artifact inactive
COc1ccc(C(=O)c2sc(Nc3ccccc3)c(C(=O)Nc3ccc(OC)c(OC)c3)c2N)cc1	none (no result: SR-BI uptake up, SR-BI HDL uptake)
Cc1ccccc1NC(=O)CSc1[nH]c(=O)cc(C)c1C#N	Dyrk1A ADPGlo 58 (no result: NSD2 inh) | ADP-Glo artifact inactive
CCOC(=O)C1=C(C)OC(N)=C(C#N)C1c1cc2c(cc1Br)OCO2 (stereo unspecified)	Dyrk1A ADPGlo 54 | ADP-Glo artifact inactive
Cc1occc1-c1nnc(SCC(=O)Nc2ccc3ncccc3c2)n1-c1ccccc1	none (no result: CDK5 p35 inh, SR-BI uptake up, dFosB activator, SR-BI HDL uptake, Dyrk1A ADPGlo)
CCc1c(C)nc2ncnn2c1Nc1ccc(C)c(C)c1	none
Fc1ccccc1-c1nc(-c2ccc(-c3nn[nH]n3)cc2)no1	Dyrk1A ADPGlo 58.6 (no result: NSD2 inh) | ADP-Glo artifact inactive
COc1cc(/C=C2/C(=N)N3C(SC)=NSC3=NC2=O)ccc1OC(=O)c1ccco1	Dyrk1A ADPGlo 58 | ADP-Glo artifact inactive
N#C/C(=C\c1ccc(O)c(O)c1)C(=O)NCCc1ccccc1	Dyrk1A ADPGlo 70 (no result: NSD2 inh) | ADP-Glo artifact inactive
O=C(Nc1cccc(-c2nc3cccnc3s2)c1)c1cccnc1Cl	Dyrk1A ADPGlo 62 | ADP-Glo artifact inactive
Cc1ccc(C(=O)NNC(=O)CSc2nnc3c(n2)[nH]c2ccc(F)cc23)cc1	none
COCC1CCN(Cc2cn(C)nc2-c2cccc(Cl)c2)C1 (stereo unspecified)	none
Cc1ccc(S(=O)(=O)N2CCN(C(=O)Cn3c(=O)oc4ccccc43)CC2)c(C)c1	none
Fc1ccc(NC(=S)Nc2cccc3cnccc23)cc1	Dyrk1A ADPGlo 59.5 | ADP-Glo artifact inactive
COc1ccc(N(CC(=O)NC2CCCC2)C(=O)Cn2nnc(-c3ccc(C)cc3)n2)cc1OC	none (no result: Dyrk1A ADPGlo)
Cc1ccc(CN2CCN(c3ncccn3)CC2)o1	Dyrk1A ADPGlo 56.4 | ADP-Glo artifact inactive
Cc1ccc(S(=O)(=O)NC2CC2)s1	none
Cc1cc2ccccn2c1C(=O)c1ccncc1	none
O=C1OCc2cccc3cccc1c23	Dyrk1A ADPGlo 51 | ADP-Glo artifact inactive
CCC(C)[C@H]1CNCCN1CCc1cccc2ccccc12 (stereo partly specified)	Dyrk1A ADPGlo 51 (no result: NSD2 inh) | ADP-Glo artifact inactive
Cn1c2ccccc2c(=O)c2cc(C#CC3(O)CCCCC3)ccc21	none (no result: NSD2 inh)
CC1Cc2cc(/C=C3/SC(=S)NC3=O)ccc2O1 (stereo unspecified)	Dyrk1A ADPGlo 84 (no result: NSD2 inh) | ADP-Glo artifact inactive
Cn1c2ccccc2c(=O)c2ccc(C#CC3(N)CCCCC3)cc21	Dyrk1A ADPGlo 58 (no result: NSD2 inh) | ADP-Glo artifact inactive
O=C(COC(=O)c1ccc([N+](=O)[O-])s1)NC(=O)NCc1ccccc1	none
O=c1[nH]c(=S)[nH]c2scc(-c3ccc(Br)cc3)c12	none
CC1(C(=O)NCCC#N)CCN1C(=O)c1ccccc1CCc1ccccc1 (stereo unspecified)	none (no result: CDK5 p35 inh, SR-BI uptake up, dFosB activator, SR-BI HDL uptake, Dyrk1A ADPGlo)
